Test results published in ChEMBL document CHEMBL3351723, “New derivatives of lupane triterpenoids disturb breast cancer mitochondria and induce cell death” (Bioorg Med Chem, 2014).
Activity calls are given as the source filed them. No cut-off for these calls is given here.

Assays:
[1] = test system: BJ; assay: Cytotoxicity against human BJ cells at 0.125 to 2 ug/ml after 1 to 5 days by sulforhodamine B assay; assay type: cell-based
Outline: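 Non-tumor cells seeded at 2×10^4 cells/ml and treated 24 h after seeding, in high-glucose DMEM with pyruvate, 10% FBS and penicillin-streptomycin, 37°C, 5% CO2. Compound exposure 0.125–2 μg/ml for 1, 3 and 5 days, with vehicle controls. Cells fixed and stained with sulforhodamine B for total cell mass. Data given as % of untreated control at each time point; five independent experiments.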

[2] = test system: MDA-MB-231; assay: Cytotoxicity against human MDA-MB-231 cells at 0.125 to 2 ug/ml after 1 to 5 days by sulforhodamine B assay in presence of taxol; assay type: functional, cell-based
[3] = test system: Hs-578T; assay: Cytotoxicity against human Hs578T cells at 0.125 to 2 ug/ml after 1 to 5 days by sulforhodamine B assay in presence of taxol; assay type: functional, cell-based
[4] = test system: MCF7; assay: Cytotoxicity against human MCF7 cells at 0.125 to 2 ug/ml after 1 to 5 days by sulforhodamine B assay in presence of taxol; assay type: functional, cell-based
[5] = Cell cycle arrest against human Hs578T cells assessed as decrease in cells at S phase at 0.5 ug/ml after 24 to 48 hrs by propidium iodide staining based flow cytometry; assay type: functional; conditions: Hs-578T
Outline: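 Log-phase Hs578T cells exposed 24 and 48 h to 0.5 μg/ml. Adherent plus floating cells fixed in cold 70% ethanol, kept overnight at -20°C, washed into PBS-T (132 mM NaCl, 4 mM KCl, 1.2 mM NaH2PO4, 0.1% Tween). Treated with 20 μg/ml RNase for 45 min at 37°C, then propidium iodide for 30 min at 37°C. Phase percentages read by flow cytometry. Mean ± SEM, 5 experiments.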

[6] = test system: Hs-578T; assay: Induction of apoptosis in human Hs578T cells assessed as increase in caspase 3 like activity at 1 ug/ml after 24 hrs; assay type: functional, cell-based
[7] = test system: Hs-578T; assay: Effect on Bax protein level in human Hs578T cells at 1 ug/ml after 24 hrs by Western blot analysis; assay type: functional, cell-based
[8] = Induction of apoptosis in human Hs578Bst cells assessed as distribution of mitochondrial polarization and morphology at 0.25 ug/ml after 6 hrs by confocal microscopy; assay type: functional, cell-based
Outline: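 Cells were seeded on glass coverslips and left to attach for 24 h. They were then exposed to vehicle or 0.25 μg/ml compound for 6 h. For the last 30 min they were loaded with 100 nM TMRM in saline buffer with 15 mM glucose, and the probe was kept present during imaging. Mitochondrial polarization and morphology were imaged by fluorescence microscopy, and the TMRM fluorescence standard deviation was quantified. Four independent preparations, mean ± SEM.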

[9] = test system: MDA-MB-231; assay: Cytotoxicity against human MDA-MB-231 cells assessed as reduction in cell number in glucose-free, galactose/glutamine medium after 3 to 5 days; assay type: functional, cell-based
Outline: (§1)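 Cells grown in glucose-free DMEM with galactose (1.8 g/L), L-glutamine (0.584 g/L), pyruvate and 10% FBS, forcing ATP from oxidative phosphorylation. Exposed to a dose range for 1, 3 and 5 days. Cell number read by sulforhodamine B and expressed as % of control. Mean ± SEM, 5 experiments.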

[10] = test system: MCF7; assay: Cytotoxicity against human MCF7 cells assessed as reduction in cell number in glucose-free, galactose/glutamine medium after 3 to 5 days; assay type: functional, cell-based; outline: as §1
[11] = test system: Liver microsome; assay: Reduction in ADP-induced mitochondrial transmembrane electropotential in Wistar Han rat liver mitochondria energized with succinate at >0.7 ug/mg of protein; assay type: functional
[12] = Induction of mitochondrial permeability transition pore in Wistar Han rat liver mitochondria assessed as mitochondrial swelling by spectrophotometry; assay type: functional
Outline: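 Isolated rat liver mitochondria were energized with succinate plus rotenone and pre-incubated with compound at 0.07–1.33 µg/mg protein. MPT was then triggered by one Ca2+ pulse of 40 nmol/mg protein. Swelling was followed as pseudo-absorbance at 540 nm, and amplitude is basal minus the reading 600 s after Ca2+. Cyclosporin A at 1 µM was the reference, with 6 preparations.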

[13] = test system: Liver microsome; assay: Induction of mitochondrial function disruption in Wistar Han rat liver mitochondria energized with succinate assessed as State-3 level per mg of protein measured at 1.333 ug/mg of protein (reference value: 130.8 +/- 24.1 nmol/mg protein/min); assay type: functional
[14] = test system: Liver microsome; assay: Induction of mitochondrial function disruption in Wistar Han rat liver mitochondria energized with succinate assessed as State-4 level per mg of protein measured at 0.133 ug/mg of protein (reference value: 33.5 +/- 7.5 nmol/mg protein/min); assay type: functional
[15] = test system: Liver microsome; assay: Induction of mitochondrial function disruption in Wistar Han rat liver mitochondria energized with succinate assessed as State-4 level per mg of protein measured at 0.667 ug/mg of protein (reference value: 33.5 +/- 7.5 nmol/mg protein/min); assay type: functional
[16] = test system: Liver microsome; assay: Induction of mitochondrial function disruption in Wistar Han rat liver mitochondria energized with succinate assessed as adenosine diphosphate/O ratio measured at 0.333 ug/mg of protein (reference value: 2.3 +/- 0.2 no_unit); assay type: functional
[17] = test system: Liver microsome; assay: Induction of mitochondrial function disruption in Wistar Han rat liver mitochondria energized with succinate assessed as respiratory control ratio measured at 0.133 ug/mg of protein (reference value: 4.1 +/- 0.5 no_unit); assay type: functional
[18] = test system: Liver microsome; assay: Induction of mitochondrial function disruption in Wistar Han rat liver mitochondria energized with succinate assessed as respiratory control ratio measured at 1.333 ug/mg of protein (reference value: 4.1 +/- 0.5 no_unit); assay type: functional
[19] = test system: Hs-578T; assay: Cytotoxicity against human Hs578T cells at 0.125 to 2 ug/ml incubated for 6 hrs folowed by drug wash out and fresh medium addition and measured 5 days after wash out; assay type: functional, cell-based
[20] = test system: Liver microsome; assay: Induction of mitochondrial permeability transition pore in Wistar Han rat liver mitochondria assessed as mitochondrial swelling by spectrophotometry relative to control
[21] = test system: Liver microsome; assay: Effect on mitochondrial transmembrane potential in Wistar Han rat liver mitochondria energized with succinate assessed as ADP depolarization at 1.333 ug/mg of protein (reference value: 25.3 +/- 2.1 mV); assay type: functional
[22] = test system: Hs-578T; assay: Cytotoxicity against human Hs578T cells at 0.125 to 2 ug/ml after 1 to 5 days by sulforhodamine B assay; assay type: functional, cell-based
Outline: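 Sulforhodamine B growth assay in high-glucose DMEM with 10% FBS. Cancer cells seeded at 1×10^4 cells/ml; compound (0.125–2 μg/ml) added 24 h after seeding and left for 1, 3 or 5 days. Cells fixed, total mass stained. Expressed as % of untreated cells at the same time point. Mean ± SEM, five independent experiments.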

[23] = test system: Liver microsome; assay: Effect on mitochondrial transmembrane potential in Wistar Han rat liver mitochondria energized with succinate assessed as time duration of lag phase at 0.133 ug/mg of protein (reference value: 40.5 +/- 4.5 sec); assay type: functional
Outline: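 Isolated male Wistar rat liver mitochondria (1.5 mg protein) in 125 mM sucrose, 65 mM KCl, 5 mM KH2PO4, 2.5 mM MgCl2, 5 mM HEPES pH 7.4, 30°C, with 3 μM TPP+. Compound added for 1 min, then 10 mM succinate plus 3 μM rotenone. State 3 started with ADP (83.3 nmol/mg protein). ΔΨ read with a TPP+-selective electrode and calculated by the Kamo equation without binding correction.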

| SMILES | Activity [1] | inhibition [2] | inhibition [3] | inhibition [4] | inhibition [5] | Activity [6] | Activity [7] | Activity [8] | Cytotoxicity (active/inactive call) [9] | inhibition [10] | inhibition [11] | Activity [12] | Activity [13] [nmol/min] | Activity [14] [nmol/min] | Activity [15] [nmol/min] | Ratio [16] | Ratio [17] | Ratio [18] | inhibition [19] | fold change (FC) [20] | further results |
| --- | --- | --- | --- | --- | --- | --- | --- | --- | --- | --- | --- | --- | --- | --- | --- | --- | --- | --- | --- | --- | --- |
| C=C(C)[C@@H]1CC[C@]2(COC(=O)C[n+]3ccc(N(C)C)cc3)CC[C@]3(C)[C@H](CC[C@@H]4[C@@]5(C)CC[C@H](OC(=O)C[n+]6ccc(N(C)C)cc6)C(C)(C)[C@@H]5CC[C@]43C)[C@@H]12.[Cl-].[Cl-] | Non-toxic | Active | Active | Active | Active | Active | inactive | Active | Active | Active | Active | Dose-dependent effect | 131 | 34.5 | 34.5 | 2.2 | 4.1 | 4 | Active | 5 | – |
| C=C(C)[C@@H]1CC[C@]2(COC(=O)CC[n+]3ccc(N(C)C)cc3)CC[C@]3(C)[C@H](CC[C@@H]4[C@@]5(C)CC[C@H](OC(=O)CC[n+]6ccc(N(C)C)cc6)C(C)(C)[C@@H]5CC[C@]43C)[C@@H]12.[Cl-].[Cl-] | Toxic | – | – | – | Active | Active | inactive | inactive | Active | Active | – | inactive | 112 | 25.3 | 25.7 | 1.8 | 4.1 | 4.3 | Active | – | Activity [21]: 20.3 mV; inhibition [22]: Active |
| C=C(C)[C@@H]1CC[C@]2(COC(=O)C[N+](C)(C)C(C)C)CC[C@]3(C)[C@H](CC[C@@H]4[C@@]5(C)CC[C@H](OC(=O)C[N+](C)(C)C(C)C)C(C)(C)[C@@H]5CC[C@]43C)[C@@H]12.[Cl-].[Cl-] | – | Active | Active | Active | Active | Active | inactive | Active | Active | Active | Active | Dose-dependent effect | 107 | 28.6 | 28.8 | 2.9 | 4 | 4.2 | Active | 5 | inhibition [22]: Active |
| C=C(C)[C@@H]1CC[C@]2(COC(=O)C(CC)[n+]3ccc(N(C)C)cc3)CC[C@]3(C)[C@H](CC[C@@H]4[C@@]5(C)CC[C@H](OC(=O)C(CC)[n+]6ccc(N(C)C)cc6)C(C)(C)[C@@H]5CC[C@]43C)[C@@H]12 (some centres not stated) | – | – | – | – | Active | Active | inactive | Active | Active | Active | – | Dose-dependent effect | 119 | 23.7 | 23.2 | 1.6 | 3 | 3.2 | – | 5 | TIME [23]: 0.0122 h |
